APP 5'UTR act: APP 5'UTR luciferase reporter activation | SH-SY5Y APP 5'UTR luciferase reporter, luminescence; zero percent = DMSO vehicle wells | activation, % at 2 µM | 1% of 190,000 active | AID 1276;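 active = activation above a set limit, based on mean plus 3 SD of controls, cut at about 140% in these data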
FLuc inh counter: counter-screen for luciferase assay inhibitors: firefly luciferase inhibition; P08659; ATPLite firefly luciferase biochemical luminescence, 10 min; inhibition, % at 10 µM; 1.5% of 200,000 active; AID 1006;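 active = inhibition above about 50% when tested at 10 µM, limit read from the data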
Target sequence (P08659 whole entry, looked up): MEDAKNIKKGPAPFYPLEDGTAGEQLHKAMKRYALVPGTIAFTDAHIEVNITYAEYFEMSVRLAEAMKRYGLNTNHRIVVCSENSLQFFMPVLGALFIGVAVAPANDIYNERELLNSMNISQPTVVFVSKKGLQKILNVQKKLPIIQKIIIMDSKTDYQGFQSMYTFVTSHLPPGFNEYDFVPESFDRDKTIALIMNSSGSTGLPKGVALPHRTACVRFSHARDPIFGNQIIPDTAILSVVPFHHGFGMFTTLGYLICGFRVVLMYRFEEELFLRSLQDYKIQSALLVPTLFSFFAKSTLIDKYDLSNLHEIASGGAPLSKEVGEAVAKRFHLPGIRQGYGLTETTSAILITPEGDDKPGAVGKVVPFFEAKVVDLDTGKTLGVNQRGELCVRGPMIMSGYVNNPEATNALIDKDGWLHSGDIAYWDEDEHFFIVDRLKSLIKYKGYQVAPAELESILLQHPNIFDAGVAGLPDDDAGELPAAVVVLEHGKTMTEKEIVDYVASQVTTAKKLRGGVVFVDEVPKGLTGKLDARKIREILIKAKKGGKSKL
NF-kB expr up: NF-kB expression increase, human neuronal cells | NF-kB reporter expression; stronger effect = higher value | fold change at 12.5 µM | 1.6% of 190,000 active; in the data active = fold change above about 3.3
Rad51 HR inh: Rad51 (human) homologous recombination inhibition; inhibition, % at 10 µM; Q06609; hRad51 DNA strand exchange, fluorescence dequenching; 0.085% of 200,000 active;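 active = inhibition above 40% at the single screening dose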;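 note: 0% = DMSO control wells and 100% = blanks with heterologous ssDNA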
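Read-out basis: percent inhibition relative to plate controls and blanks / Assay system: human Rad51 nucleoprotein filaments preassembled on unlabelled ssDNA / Timing: filaments 15 min 37 °C, then compound 30 min / Control set: per-plate controls and blanks / Technique: fluorescence dequenching at 485/520 nm / Compound: 10 µM final, single point / Also added: Fluorescein- and BHQ1-tagged 47-mer duplex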
STAT1 act: STAT1 signaling activation; AID 932; activation (% of control), % at 5.5 µM; NIH 3T3 STAT1-luciferase reporter, IFN-gamma, luminescence; 100% = IFN-gamma alone, no compound; 2.6% of 200,000 active;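 active = activation above the screen-wide mean activation plus 3 SD, cut at about 130% in these data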;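 note: raw ratio to IFN-gamma control signal so 100% means no change and 0% no light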
FLuc act counter: affects firefly luciferase, flagging false hits in luciferase stimulation screens; P08659; ATPlite luciferase biochemical, luminescence, 10 min; 0 = ATP-free wells, 1 = DMSO control; activation factor at 10 µM; 200,000 tested, under 10 active;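 active = luciferase activation factor, scaled between plate controls, of at least 2 with compound at 10 µM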
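System: Luciferase/luciferin detection reagent, cell-free biochemical luciferase assay | Medium: PBS buffer for ATP | Dosing: Test compounds dosed from 2 mM stocks in 100% DMSO | Timing: 10 min at ambient temperature | Signal: Luminescence measurement of luciferase light output | Evaluation: Luciferase activation, seen as luminescence increase over controls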
Starred values were filed as active, the others as inactive; nt = not tested or not shown. In the library only some 3.9% were active in any assay of this set; here they are far more common.

SMILES | APP 5'UTR act | FLuc inh counter | NF-kB expr up | Rad51 HR inh | STAT1 act | FLuc act counter
COc1ccc(NC(=O)Nc2ncccc2C)cc1 | 13 | 28 | 1.9 | -1 | 139* | 0.7
COc1ccc(C(=O)CSc2n[nH]c(C)n2)cc1[N+](=O)[O-] | -3 | -2 | 0.97 | -4 | 99 | 1
Cc1ccc(-c2nc3ccccc3s2)cc1NC(=S)NC(=O)c1ccccc1 | 178* | 4 | 6.8* | -4 | 106 | 1
CCCN1C(=O)/C(=C\C=C2/Sc3ccccc3N2CC)SC1=S | 0 | 7 | 1.3 | -115 | 101 | 0.9
Cc1ccc(C2=NOC(=O)/C2=C\c2ccc(C)o2)cc1 | nt | nt | nt | 1 | nt | nt
Nc1n[nH]c(N)c1N=Nc1ccc2c(c1)OCO2 | 1 | 35 | 1.8 | -8 | 132* | 0.6
CCOC(=O)c1cc(-c2ccccc2)sc1NC(=O)CC | -14 | -3 | 1.2 | 5 | 98 | 1
COc1ccc(-c2cc(C(=O)N3CCCCC3)no2)cc1OC | 46 | 1 | 1.9 | 8 | 132* | 1
NC1=NN=C(c2ccc3c(c2)OCCO3)CS1 | 81 | 79* | 1.6 | 6 | 54 | 0.2
CC1(C)CC[C@]2(CO)[C@@H](O)C[C@]3(C)C(=CCC4[C@@]5(C)CC[C@H](O)C(C)(C)C5CC[C@]43C)[C@@H]2C1 (some centres undefined) | nt | nt | nt | 2 | nt | nt
CCOc1ccc(N2Cc3ccccc3C2)cc1 | 105 | 36 | nt | 5 | 141* | 0.6
CC1CCN(C(=S)NCCc2ccccc2)CC1 | 95 | 15 | 3.4* | 6 | 124 | 0.9
COc1cccc(Nc2nc(-c3ccc4c(c3)OCCO4)cs2)c1 | 162* | 14 | 2.9 | -3 | 148* | 0.9
O=c1/c(=C\c2cccc(O)c2)sc2nc(-c3ccccc3)c(-c3ccccc3)n12 | nt | nt | nt | 10 | nt | nt
COc1ccc(-n2c(C)cc(C(=O)Cn3nc(C(=O)O)c4ccccc4c3=O)c2C)cc1 | 1 | 1 | 1.1 | -35 | 105 | 1
Cc1cccc(C)c1NS(=O)(=O)c1ccc(OCCNS(C)(=O)=O)cc1 | 4 | 81* | 0.83 | nt | 94 | 0.2
Cc1ccccc1Nc1nnc(SCC(=O)N(C)C2CCS(=O)(=O)C2)s1 (centres undefined) | -9 | -3 | 0.96 | 7 | 101 | 1
COc1ccc(C2=NOC(CN3C(=O)c4ccccc4S3(=O)=O)C2)cc1 (centres undefined) | 137* | 43 | 5.5* | 1 | 148* | 0.6
Cc1ccc(N/C=C2\CCCCC2=O)nc1 | 6 | 31 | 1.8 | 11 | 135* | 0.7
CC1=CC(C)[C@H](/C=N/n2c(=O)[nH]c3c([nH]c4ccc(Br)cc43)c2=O)C(C)C1 (some centres undefined) | -2 | -8 | 1.3 | 22 | 95 | 1.1
Cc1ccc(N2Cc3ccccc3C2=S)cc1 | 201* | 76* | 6.8* | 7 | 136* | 0.2
C/C(=N/NC(=O)c1ccccc1)C(=O)O | 1 | 0 | 1.7 | 25 | 132* | 1
CC(/C=C/c1ccccc1F)=N\NC(=O)c1ccccc1 | 80 | 8 | 2.7 | -15 | 133* | 0.9
CCC(=O)Nc1ccc(OCc2nc3ccccc3s2)cc1 | 216* | 46 | 4.2* | -26 | 134* | 0.5
c1ccc(-c2cc(N3CCCCCC3)n[nH]2)cc1 | 28 | 2 | 1.4 | 4 | 130* | 1
SMILES | APP 5'UTR act | FLuc inh counter | NF-kB expr up | Rad51 HR inh | STAT1 act | FLuc act counter
CCNc1nc(-c2ccc(Cl)cc2)cs1 | 148* | 31 | 3.8* | 9 | 149* | 0.7
Cc1ccc(/C=N/NC(=O)CNC(=O)Cc2ccccc2)o1 | 17 | -2 | 1.2 | -3 | 95 | 1
CC(C)(C)C1CCc2c(sc(NC(=O)c3ccco3)c2C(N)=O)C1 (centres undefined) | 11 | 48 | 0.88 | 8 | 86 | 0.5
Cc1ccc(-c2nc(C)sc2CC(=O)Nc2cccc(C)c2C)cc1 | -11 | -7 | 1.1 | -7 | 88 | 1.1
CCCC(=O)c1ccc(N2CCC(C)CC2)c(F)c1 | 13 | 10 | 1.9 | 8 | 106 | 0.9
CCC(C(=O)Nc1ccc(C(=O)N2CCCC2)cc1)c1ccccc1 (centres undefined) | 5 | -3 | 1.1 | 6 | 100 | 1
COc1ccccc1N1CCN(C(=O)/C=C/c2ccco2)CC1 | 5 | 12 | 1.2 | nt | 108 | 0.9
Cc1cc(Cl)ccc1OCCCC(N)=O | -6 | -1 | 0.94 | -4 | 100 | 1
O=C(N/N=C/c1cn(-c2ccccc2)nc1-c1cc2ccccc2o1)c1ccncc1 | 188* | 26 | 2.6 | 18 | 144* | 0.7
Cc1cccc(C(=O)Oc2ccc(/C=N/O)cc2)c1 | 149* | 10 | 3.1 | 3 | 135* | 0.9
COc1ccc(S(=O)(=O)CCC(=O)NCCc2ccc(C)cc2)cc1 | -5 | -2 | 1.4 | -5 | 96 | 1
COc1ccc(C(=O)NC(CC(=O)O)c2cc([N+](=O)[O-])ccc2Cl)c(SC)c1 (centres undefined) | 27 | 2 | 1.1 | 28 | 108 | 1
CC(=O)c1ccc(NC(=O)c2ccn[nH]2)cc1 | 73 | 60* | 1.9 | -6 | 114 | 0.4
O=C(CSc1ccc([N+](=O)[O-])cn1)Nc1ccc2c(c1)OCCO2 | 12 | -5 | 1.2 | 5 | 101 | 1.1
Clc1ccc(-c2nnc(-c3ccccc3)o2)c(Cl)c1 | 119 | 86* | 5* | 4 | 104 | 0.1
COc1ccc(N2CCN(C(=O)CC34CC5CC(CC(C5)C3)C4)CC2)c([N+](=O)[O-])c1 | 15 | -2 | 0.8 | nt | 95 | 1
CCCc1ccc(OCc2ccc(C(=O)O)o2)c(OC)c1 | 82 | 6 | 4.2* | -2 | 127 | 0.9
C=CCn1c(=O)c(C(=O)Nc2ccccc2C(=O)OCC)c(O)c2ccccc21 | -1 | -2 | 1.7 | -4 | 105 | 1
CCc1ccc2oc(-c3cc(N=Cc4cccc(OC)c4O)ccc3O)nc2c1 | 162* | 84* | 4.2* | -6 | 84 | 0.2
O=c1oc2cc(Br)ccc2n1CSC1=NCCS1 | 23 | 4 | 7.7* | -10 | 98 | 1
Cc1cccc(C2=N/C(=C\c3cccs3)C(=O)O2)c1 | 18 | 65* | nt | nt | 104 | 0.3
Cc1nn(-c2ccccc2)c(Cl)c1/C=N/NC(=O)c1ccccc1NS(=O)(=O)c1cccs1 | -34 | 8 | 1 | 13 | 99 | 0.9
FC(F)Oc1ccccc1/C=N/n1cnc2ccccc21 | 39 | 0 | 1.8 | -12 | 134* | 1
COCCNC(=O)c1cc(-c2cccs2)on1 | 27 | 6 | 6.4* | 7 | 135* | 0.9

Bioassay records as filed in PubChem BioAssay.
